This note sets out measurements from ChEMBL document CHEMBL4043282, “Discovery of the First Potent, Selective, and Orally Bioavailable Signal Peptide Peptidase-Like 2a (SPPL2a) Inhibitor Displaying Pronounced Immunomodulatory Effects In Vivo” (J Med Chem, 2018).

Data set [1] is described as follows: Oral bioavailability in Sprague-Dawley rat at 1 mg/kg by LC/MS/MS analysis. The class given is ADME, organism-based. As to conditions: in vivo.
Data set [2] addresses T1, Signal peptide peptidase-like 2A (Homo sapiens, UniProt Q8TCT8).
T1 sequence (Q8TCT8 whole entry): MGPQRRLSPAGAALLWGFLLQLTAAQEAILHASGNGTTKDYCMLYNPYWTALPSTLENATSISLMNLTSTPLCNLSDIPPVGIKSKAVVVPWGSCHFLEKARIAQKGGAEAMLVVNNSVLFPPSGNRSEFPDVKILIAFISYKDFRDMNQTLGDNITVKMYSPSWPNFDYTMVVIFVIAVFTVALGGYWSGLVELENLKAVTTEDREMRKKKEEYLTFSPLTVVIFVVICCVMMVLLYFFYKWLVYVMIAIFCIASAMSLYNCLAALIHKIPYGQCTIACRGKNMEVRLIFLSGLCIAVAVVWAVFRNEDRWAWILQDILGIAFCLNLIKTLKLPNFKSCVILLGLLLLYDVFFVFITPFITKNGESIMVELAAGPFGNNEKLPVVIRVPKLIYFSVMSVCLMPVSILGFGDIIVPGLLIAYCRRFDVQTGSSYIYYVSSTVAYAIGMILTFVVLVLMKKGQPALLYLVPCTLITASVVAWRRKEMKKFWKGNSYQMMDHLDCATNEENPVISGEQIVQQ
The data set is described as follows: Inhibition of human SPPL2a expressed in HEK293 cells using GAL4-VP16 fusedTNFalpha (1 to 76)-NTF as substrate after 24 hrs by Bright-Glo luciferase reporter gene assay. It counts as cell-based. In short, it runs like this: (§1)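 HEK293 cells transiently transfected with human SPPL2a, VP16-TNFα(aa1-76)-NTF substrate and Gal4-luciferase reporter (SPPL2a), or human Notch1-VP16-Gal4 plus Gal4-luciferase reporter relying on endogenous γ-secretase.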
For orientation: A reporter such as luciferase makes a cellular process visible.

Data set [3] can be described thus: Octanol-buffer partition coefficient, log P of the compound by LC/MS/MS based shake flask method. It counts as physicochemical.
In data set [4] the test system is Rattus norvegicus. The data set can be described thus: Dose normalized AUC in Sprague-Dawley rat at 3 mg/kg, po by LC/MS/MS analysis. Conditions: in vivo. It counts as ADME, organism-based. In short, it runs like this:
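Female Sprague−Dawley rats catheterized (femoral artery/vein); cassette oral dosing 3 mg/kg per compound as aqueous Tween 80/CMC-Na suspension (0.5/0.5/99), 48 h after iv dose; arterial blood sampled over time into EDTA tubes; LC-MS/MS with QC acceptance 70−130%; noncompartmental PK.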

Data set [5] concerns the target T2, Signal peptide peptidase-like 2A (Mus musculus, UniProt Q9JJF9).
T2 sequence (Q9JJF9 whole entry): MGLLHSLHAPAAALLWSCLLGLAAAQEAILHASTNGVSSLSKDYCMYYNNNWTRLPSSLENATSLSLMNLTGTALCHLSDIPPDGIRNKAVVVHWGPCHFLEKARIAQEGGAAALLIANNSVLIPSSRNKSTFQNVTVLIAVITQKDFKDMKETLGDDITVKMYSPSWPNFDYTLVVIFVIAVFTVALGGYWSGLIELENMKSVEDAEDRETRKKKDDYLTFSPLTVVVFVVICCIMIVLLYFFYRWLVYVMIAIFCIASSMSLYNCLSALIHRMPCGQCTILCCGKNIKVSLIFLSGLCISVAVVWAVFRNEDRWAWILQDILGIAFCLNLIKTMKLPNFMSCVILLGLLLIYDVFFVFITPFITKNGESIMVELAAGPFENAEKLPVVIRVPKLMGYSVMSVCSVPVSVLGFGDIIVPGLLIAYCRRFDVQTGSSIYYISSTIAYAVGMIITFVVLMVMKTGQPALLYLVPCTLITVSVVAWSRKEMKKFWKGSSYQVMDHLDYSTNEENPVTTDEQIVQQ
The data set is described as follows: Inhibition of mouse SPPL2a in A20 cells assessed as CD74/p8 accumulation by flow cytometry. The class given is cell-based.

A short description of data set [6]: Clearance in Sprague-Dawley rat at 1 mg/kg, iv by LC/MS/MS analysis. The class given is ADME, organism-based. As to conditions: in vivo. The essentials:
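Female Sprague−Dawley rats with femoral artery and vein catheters implanted 96−120 h beforehand; cassette dosing iv 1 mg/kg per compound in NMP/PEG200 (30:70); arterial blood into EDTA tubes at several times, frozen; LC-MS/MS vs standard curve with QCs within 70−130%; noncompartmental analysis.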

Data set [7] is described as follows: Equilibrium solubility of the compound at pH 6.8 after 24 hrs by saturation shake flask based UV-HPLC method. It counts as physicochemical. Conditions: buffer.
Data set [8] in a line: Inhibition of human gamma-secretase expressed in HEK293 cells using Notch1-VP16-Gal4 as substrate after 24 hrs by Bright-Glo luciferase reporter gene assay. It counts as cell-based. Conditions: HEK293, 24 h. In short, it runs like this:
as §1

Data set [9] has as its system Rattus norvegicus. The data set is described as follows: Dose normalized AUC in Wistar rat at 10 mg/kg, po bid by LC/MS/MS analysis. It counts as ADME, organism-based. Conditions: in vivo.
The nature of data set [10]: Inhibition of human SPP expressed in human U2OS cells using EGFP-labeled EnvSigSeq-SEAP as substrate after 24 hrs by Hoechst staining based high content imaging assay. It counts as cell-based. The essentials:
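Stable U-2 OS lines expressing human SPPL2a, SPPL2b or SPP constitutively (mouse SPPL2a line analogous, mouse TNFα(aa1-77)-NTF-EGFP-NLS) with doxycycline-inducible EGFP substrate. 3000 cells/well, 3−4 h, then 11-point inhibitor 100 μM to 1 nM, 0.9% DMSO, 5 μg/mL doxycycline, 24 h 37 °C. PFA fixed, Hoechst nuclei; nuclear minus cytoplasmic EGFP intensity; inhibition vs 0.5 μM reference and DMSO; IC50 by nonlinear regression.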

For data set [11], the system named is Mus musculus. The data set can be described thus: In vivo inhibition of SPPL2a in mouse assessed as increase in CD74/p8 accumulation in splenocytes at 100 mg/kg, po administered as single dose measured after 4 hrs by Western blot method. It counts as functional, organism-based. A general note: Immunoblotting shows a protein as a band on a membrane.
The subject of data set [12] is Mus musculus. The data set is described as follows: In vivo inhibition of mouse gamma-secretase assessed as effect on Hes1 mRNA level in jejunum at 100 mg/kg, po administered as single dose by RT-PCR method. It counts as organism-based. The essentials:
(§2)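 Thymus and jejunum excised into RNALater, 4 °C overnight, washed, frozen at −80 °C; total RNA from 10 mg tissue by MagNA Pure LC; Hes1 measured by TaqMan real-time PCR; significance by two-tailed heteroscedastic Student's t-test.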

Data set [13] in a line: Selectivity ratio of IC50 for human gamma-secretase expressed in HEK293 cells to IC50 for human SPPL2a expressed in HEK293 cells. The essentials:
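HEK293 transiently transfected: SPPL2a arm with human SPPL2a, VP16-TNFα(aa1-76)-NTF and Gal4-luciferase; γ-secretase arm with human Notch1-VP16-Gal4 plus reporter (endogenous γ-secretase). Compound added 3 h after plating, 10 μM–0.3 nM final, triplicate, 24 h at 37 °C; luminescence read. IC50 from concentration vs normalised luminescence; ratio of the two IC50s.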

For data set [14], the system named is Mus musculus. The data set can be described thus: In vivo inhibition of mouse gamma-secretase assessed as effect on Hes1 mRNA level in thymus at 100 mg/kg, po administered as single dose by RT-PCR method. It counts as organism-based. The essentials:
as §2

In data set [15] the test system is Mus musculus. The data set can be described thus: In vivo inhibition of SPPL2a in mouse assessed as increase in CD74/p8 accumulation in splenocytes at 10 to 100 mg/kg, po administered as single dose measured after 4 hrs by Western blot method. It counts as functional, organism-based.
Data set [16] deals with T2, Signal peptide peptidase-like 2A. The data set is described as follows: Inhibition of SPPL2a in mouse whole blood assessed as increase in CD74/p8 accumulation after 5.5 hrs by Western bot method. The essentials:
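Mouse whole blood (200 μL) with compound from 20× stock, 0.5% DMSO final, 5.5 h at 37 °C, 5% CO2 with rotation. RBC lysis, washes, lysis in Tris pH 6.8/Triton/deoxycholate buffer; Western blot with rat anti-mouse CD74 (In-1); p8 band intensity normalized to CD74 full-length/β-actin for dose response.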

Data set [17] can be described thus: Clearance in Balb/c mouse at 5 mg/kg, iv by LC/MS/MS analysis. It counts as ADME, organism-based. As to conditions: in vivo.

Converted amounts (≈) assume the structure as drawn. The source made the active and inactive calls. The calls are words filed in the database; no cut-off is given here.

As for `Cc1ncc(F)cc1NC(=O)C[C@@H](C)C(=O)N[C@@H]1C(=O)N2CCCN2Cc2c(F)cccc21`, the bioavailability in data set [1] turned out to be 54%. Besides, the IC50 was 0.076 µM in data set [2], 0.121 µM in data set [5] and 7.8 µM in data set [8]. This molecule also registered a logP in [3] of 2.1. For the same molecule, in the data set on Rattus norvegicus [4], the AUC/dose amounted to 1522 nM·h. The clearance in [6] came to 0.9 L/h/kg. Besides, in [7], the thermodynamic solubility at 24 h came to 257 µM (≈ 118 µg/mL).

As to `C[C@H](NC(=O)[C@@H](O)c1cc(F)cc(F)c1)C(=O)N[C@@H]1C(=O)N(C)c2ccccc2-c2ccccc21`, the AUC/dose in the data set with Rattus norvegicus [9] is 63 nM·h. The IC50 was 0.05 µM in [10], 0.01 µM in data set [2] and less than 0.0003 µM in [8]. Moreover, the result with Mus musculus [11] and in the data set on Mus musculus [15] was Active. In addition, the Activity entry with Mus musculus [12] and in the data set with Mus musculus [14] was “Toxic” throughout. Further, the “Ratio IC50” value in [13] was less than 1.

Take `Cc1ncc(F)cc1NC(=O)C[C@H](C(=O)N[C@@H]1C(=O)N2CCCN2C(=O)c2ccccc21)C1CC1`: the lipophilicity (logP) in data set [3] stood at 1.6. For the same molecule, the IC50 is 0.496 µM in [5] and more than 10 µM in [8].

In data set [8], `Cc1ccc(NC(=O)C[C@@H](C)C(=O)N[C@@H]2C(=O)N3CCCN3Cc3ccccc32)cc1` gave an IC50 of 0.027 µM.

For `Cc1cccc(NC(=O)C[C@@H](C)C(=O)N[C@@H]2C(=O)N3CCCN3Cc3ccccc32)c1`, the half-inhibitory concentration (IC50) in [2] is 0.07 µM; in [8] it was 0.61 µM. In addition, the “Ratio IC50” value in data set [13] was 9.

`Cc1ncccc1NC(=O)C[C@@H](C)C(=O)N[C@@H]1C(=O)N2CCCN2Cc2ccccc21`: the half-maximal inhibitory concentration (IC50) in data set [2] was 1.02 µM; in [8], more than 10 µM. In data set [7], this molecule gave a solubility (thermodynamic) at 24 h of more than 1000 µM.

On to `CC(C)C[C@H](NC(=O)OCc1ccccc1)C(=O)N[C@@H](CC(C)C)C(=O)NCC(=O)CNC(=O)[C@H](CC(C)C)NC(=O)[C@H](CC(C)C)NC(=O)OCc1ccccc1`, for which the IC50 in data set [2] was 0.006 µM; in data set [8], more than 10 µM. Also, the “Ratio IC50” value in data set [13] is more than 1666.

Regarding `C[C@H](CC(=O)Nc1cc(F)cc(F)c1)C(=O)N[C@@H]1C(=O)N2CCCN2Cc2ccccc21`, the figures for the concentration for half-maximal inhibition (IC50) in data set [2] and in data set [8] were 0.005 µM and 0.017 µM, respectively. The “Ratio IC50” value in data set [13] came out at 3.

For `C[C@H](CC(=O)Nc1ccccc1C(F)(F)F)C(=O)N[C@@H]1C(=O)N2CCCN2Cc2ccccc21`, the IC50 in data set [2] was 2.85 µM; in data set [8] it was more than 10 µM. In addition, in data set [13], the “Ratio IC50” value is listed as more than 3.

On to `Cc1ncc(F)cc1NC(=O)C[C@@H](C)C(=O)N[C@@H]1C(=O)N2CCCN2Cc2ccccc21`, for which the IC50 in data set [16] came to 0.05 µM; in data set [2], 0.044 µM; in data set [5], 0.097 µM; in data set [8], 8.2 µM. This molecule had a bioavailability in [1] of 100%. For the same molecule, the clearance was 1.92 L/h/kg in data set [17] and 2.04 L/h/kg in [6]. In addition, the log partition coefficient (logP) in [3] is 1.7. The same molecule displayed an AUC/dose in the data set on Rattus norvegicus [4] of 157 nM·h. In addition, the solubility (thermodynamic) at 24 h in data set [7] was more than 1000 µM.

As to `Cc1ncc(F)cc1NC(=O)C[C@@H](C)C(=O)N[C@@H]1C(=O)N2CCCN2C(=O)c2ccccc21`, the logP in data set [3] was 0.9. In data set [8], this molecule registered a half-maximal inhibitory concentration (IC50) of more than 10 µM.

By bioavailability is commonly meant the share of a dose that reaches the circulation, judged against a reference dose that is usually intravenous. A low value points to poor availability. As a reminder, the IC50 is the concentration needed to halve the response being measured. For orientation: logP means a log measure of how a compound divides between an organic and an aqueous phase. Higher therefore signals a more lipophilic compound. In general, clearance refers to the rate of elimination divided by the concentration. A low value points to a low capacity for elimination. The term thermodynamic solubility denotes solubility found after equilibrating the solid with the medium.
